# Rows were chosen to be rich in hits. Some 1.5% of all compounds tested hit in one or more screens of this group.
# TAG inh – triacylglycerol accumulation inhibition; H9c2 cells, Nile Red lipid (TAG) fluorescence; cells loaded with 200 µM oleic acid; inhibition, % at 12.5 µM; 230,000 tested, 0.66% active; AID 651582;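 active means pattern-corrected inhibition of lipid staining of at least 50% with the nuclear-stain viability signal not falling by more than 50%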
# STAT1 inh – STAT1 signaling inhibition | NIH 3T3 STAT1-luciferase reporter, IFN-gamma, luminescence | inhibition, % at 5.5 µM | 200,000 tested, 0.35% active;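 active means inhibition above a set limit, the mean inhibition across all tested compounds plus 3 SD, cut at about 34% in these data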
# Lipid droplet – modulators of hepatic lipid droplet formation; AML12 mouse hepatocytes, oleate lipid droplets, BODIPY imaging; 240,000 tested, 0.4% active; AID 1656; inhibition, % at 6.5 µM;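 active means lipid droplet intensity inhibited by at least 50%, with more than 500 cells counted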
#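 material = mouse AML12 hepatocyte cell line, fixed after treatment | also added = 100 µM oleic acid challenge | doses = compound at 6.5 µM only | schedule = overnight exposure | technique = Image-based BODIPY and DAPI two-channel analysis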
# STAT3 inh – inhibitors of IL-6 induced STAT3 signaling; inhibition, % at 5.5 µM; 190,000 tested, 0.89% active; U3A cells, IL-6 STAT3-luciferase reporter, luminescence; host cell line lacks STAT1; AID 862;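 active means inhibition above the mean inhibition across all screened compounds plus 3 SD, cut at about 44% in these data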
# Platelet DG rel – modulates dense granule release in human platelets; human platelet-rich plasma, SFLLRN dense granule ATP release, luminescence; inhibition, %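 (compounds screened at 7.5 µM in platelet-rich plasma)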; 300,000 tested, 0.22% active;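 active means mean replicate score, as percent of positive control, at or above 50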
# PPC-1+TRAIL kill – compounds killing PPC-1 cancer cells with TRAIL present (potentiator screen, no TRAIL-free arm) | PPC-1 cells + TRAIL, ATPLite viability luminescence | cell killing (% activity), % at 4 µM or 5 µM | 220,000 tested, 0.41% active | AID 1443;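 active means cell killing above 50% in the first pass at 4 µM, then a duplicate retest at 5 µM averaging 50% or more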
# Lipid drop inh – confirmation of inhibitors of hepatic lipid droplet formation | shares compounds with Lipid droplet | AML12 mouse hepatocytes, BODIPY lipid droplet imaging; droplets induced with 100 µM oleic acid | inhibition, % at 5.2 µM | 870 tested, 65% active | AID 463183;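 active means inhibition of lipid droplet metric at least 50%, with more than 300 cells in each of four replicates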
# AML12 cytotox – toxic to AML12 mouse hepatocytes in counter-screen | shares compounds with Lipid droplet | DAPI nuclear morphology cytotoxicity imaging; hits give high values; cells fed 100 µM oleate overnight | z-score at 5 µM | 870 tested, 3% active; in the data active means z-score above about 6.3;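 further: compound exposure lasted overnight at 37 °C before fixation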
# AML12 tox ATP – confirmation of cytotoxicity in AML12 mouse hepatocytes. AML12 mouse hepatocyte viability, ATP luminescence; cells loaded with 100 µM oleic acid. cytotoxicity, % at 50 µM. shares compounds with Lipid droplet. 530 tested, under 10 active. AID 463219;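 active means cytotoxicity above 50% in each of four replicates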;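 further: compound exposure lasted overnight at 37 °C before the ATP read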
# Hits are given with their value; i = inactive; nt = not tested or not shown.
SMILES,TAG inh,STAT1 inh,Lipid droplet,STAT3 inh,Platelet DG rel,PPC-1+TRAIL kill,Lipid drop inh,AML12 cytotox,AML12 tox ATP
CCc1c(C#N)c(SCCC(=O)Nc2cccc(OC)c2)nc2c1C(=O)CC(C)(C)C2,i,i,58.5,i,i,i,101.4,i,i
CCc1cc(SC#N)cc(CC)c1NC(=O)CCl,nt,i,81,i,i,i,79,i,i
O=C(CSc1ncccn1)NC1CCCC1,i,nt,nt,nt,nt,nt,nt,nt,nt
CC(C)C(=O)N(Nc1nc2ccccc2s1)C(=O)C(C)C,nt,i,72.0,i,i,i,70.0,i,i
COCCCn1c(SCC(=O)NC2CCCCC2)nc2ccccc2c1=O,nt,nt,i,nt,i,nt,nt,nt,nt
COc1cccc(/C=N/Nc2ccccc2C(=O)O)c1O,nt,nt,nt,nt,i,nt,nt,nt,nt
C=CCC1(CC=C)CCCN1C(=O)c1ccc2oc(CCCC)nc2c1,i,nt,nt,nt,nt,nt,nt,nt,nt
CCCCn1c(N)c(-c2nc3ccccc3s2)c2c([N+](=O)[O-])nn(CC)c(=O)c21,nt,i,69.1,i,i,i,78.1,i,i
Cc1ccc(-n2nc3c(=O)n(CC(=O)NCCCc4ccccc4)nc(C)c3c2C)cc1,nt,nt,65.0,nt,i,nt,81.3,i,i
Cc1coc2cc3oc(=O)cc(C)c3cc12,nt,i,52,i,i,i,i,i,nt
O=C(COc1ccc(Cl)cc1)Nc1ccc2c(c1)C(=O)NC2=O,i,nt,59.5,nt,i,nt,i,i,nt
CCOC(=O)C1=C(C)NC(=O)NC1/C=C/c1ccccc1 (stereo unspecified),nt,i,62.1,i,i,i,i,i,nt
Cc1cc(C)cc(NC(=O)CSc2nc3ccccc3nc2N2CCCC2)c1,i,nt,70.5,nt,i,nt,107.3,i,i
Cc1c(NC(=O)c2ccc(NS(=O)(=O)c3ccc(F)c(F)c3)cc2)c(=O)n(-c2ccccc2)n1C,i,nt,nt,nt,nt,nt,nt,nt,nt
O=C(CSc1nc(O)cc(=O)[nH]1)N1c2ccccc2Sc2ccccc21,nt,i,56,i,i,i,i,i,nt
O=C(NCCc1c[nH]c2ccccc12)C(=O)NCC1OCCN1S(=O)(=O)c1ccccc1 (stereo unspecified),i,i,i,i,i,i,nt,nt,nt
O=C(CSc1nc(-c2ccco2)cc(C(F)(F)F)n1)Nc1ccc(C(=O)N2CCOCC2)cc1,i,i,59.0,i,i,i,90.4,i,i
CCOC(=O)n1cc(-c2cnc(CNC(=O)C(C)(c3ccccc3)c3ccccc3)o2)c2ccccc21,nt,i,58.9,i,i,i,90.5,i,nt
O=C(Nc1cccc(NC(=O)c2ccc([N+](=O)[O-])o2)c1)c1ccco1,nt,nt,i,nt,i,nt,nt,nt,nt
OCCCNc1cc(-c2ccnc(Nc3cccc(Cl)c3)n2)ccn1,89.6,nt,77.4,nt,i,i,90.0,27.4,nt
CCN(CC)c1ccc(NC(=O)CN2CCN(S(=O)(=O)c3cc(Cl)ccc3OC)CC2)cc1,nt,i,59.7,i,i,i,62.9,i,i
Cc1occc1C(=O)N/N=C/c1ccc(OCc2ccccc2)cc1,i,nt,59.6,nt,i,i,i,i,nt
CCNC(=O)C1CCCN(C(=O)Cc2ccc3ccccc3c2)CC1 (stereo unspecified),i,nt,nt,nt,nt,nt,nt,nt,nt
Cc1ccc(C(=O)Nc2ccc3c(c2)OCO3)cc1NC(=O)c1ccco1,i,i,i,i,i,i,nt,nt,nt
O=C(Cn1cc(C(F)(F)F)ccc1=O)Nc1ccc2c(c1)OCO2,i,nt,nt,nt,nt,nt,nt,nt,nt
SMILES,TAG inh,STAT1 inh,Lipid droplet,STAT3 inh,Platelet DG rel,PPC-1+TRAIL kill,Lipid drop inh,AML12 cytotox,AML12 tox ATP
CCCCCCn1c(SCC(=O)Nc2cc(C)on2)nc2ccccc2c1=O,nt,i,68.4,i,i,i,96.7,i,i
CCOc1ccc(CCNC(=O)COC(=O)/C=C/c2ccc(OCC#N)c(OC)c2)cc1OCC,nt,i,63.1,i,i,i,102.8,i,i
CCCCCn1c(N)c(-c2nc3ccccc3s2)c2c([N+](=O)[O-])nn(CC)c(=O)c21,nt,i,71.5,i,i,i,73.3,i,i
COc1ccc2cc3cc(C(=O)NCc4ccc5c(c4)OCO5)oc3nc2c1,i,i,nt,i,i,i,nt,nt,nt
Cc1ccccc1C1CC(c2ccccc2OC(F)F)Nc2ncnn21 (stereo unspecified),i,i,i,i,i,i,nt,nt,nt
O=C(Nc1nc(-c2ccc(-c3ccccc3)cc2)cs1)C1CCCO1 (stereo unspecified),i,i,60.7,i,i,i,101.8,i,i
COc1ccc(NC(=O)CSc2nc3ccccc3nc2N2CCCC2)cc1Cl,i,nt,64.4,nt,i,nt,96.4,i,i
CCn1cc([N+](=O)[O-])c(C(=O)Nc2cc(C)on2)n1,i,i,i,i,i,i,nt,nt,nt
CCOC(=O)c1c(N)n(-c2ccc(N)cc2)c2nc3ccccc3nc12,i,i,i,i,i,i,nt,nt,nt
CCN(CC)S(=O)(=O)c1cccc(C(=O)Nc2cc(C)nn2-c2ccccc2)c1,nt,i,i,i,i,i,nt,nt,nt
CCCC(=O)Nc1c2c(nc3ccccc13)N(c1ccccc1)CC2,i,i,51.8,i,i,i,i,i,nt
CC1CCCN(Cc2c(O)ccc3c(=O)c(-c4nc5ccccc5s4)c(N)oc23)C1 (stereo unspecified),nt,i,nt,i,i,i,nt,nt,nt
CCn1c(SCC(=O)N(C)c2c(N)n(Cc3ccccc3)c(=O)[nH]c2=O)nnc1-c1cccs1,i,nt,nt,nt,nt,nt,nt,nt,nt
COc1ccc(/C=C\C(=O)NCc2ccc3[nH]c(C)cc3c2)cc1OC,i,i,73.9,i,i,i,95.9,i,i
CSc1ccc(CN2CCN(C3CCCC3)C(CCO)C2)cc1 (stereo unspecified),i,i,55,i,i,i,i,i,nt
CCCCSCCCNC(=O)c1ccc2c(c1)N(CC)C(=O)c1ccccc1S2=O (stereo unspecified),nt,nt,60.0,nt,i,nt,88.4,i,i
Cc1cccc(NC(=O)CSc2nc3ccccc3nc2N2CCCC2)c1C,i,nt,55.2,nt,i,nt,i,i,nt
CCc1ccc(C(=O)CSc2nc3cc(S(=O)(=O)N4CCOCC4)ccc3n2CC)cc1,nt,i,115,i,i,i,i,i,nt
CCOc1ccc(CCNC(=O)COc2cc(=O)n(C)c3ccccc23)cc1OCC,nt,i,99.6,i,i,i,100.7,i,i
COc1ccc(-c2cn(-c3ccc(C)cc3)c(=O)n2CC(=O)Nc2ccc(OC)cc2OC)cc1,i,i,i,i,i,i,nt,nt,nt
Cc1nnc(NC(=O)C2CCN(S(=O)(=O)c3ccc(F)c(F)c3)CC2)o1,i,nt,nt,nt,nt,nt,nt,nt,nt
CC1CC(C)CN(C(=O)CSCC(=O)Nc2nc(-c3cccs3)cs2)C1 (stereo unspecified),i,i,56.5,i,i,i,108.5,i,i
CCn1cc(CN2CCCC(C(=O)Nc3cccc(-n4cccn4)c3)C2)cn1 (stereo unspecified),i,nt,nt,nt,nt,nt,nt,nt,nt
Nc1ccccc1CCc1ccccc1N,i,nt,nt,nt,nt,nt,nt,nt,nt
